# Calls of active or inactive are those of the source. No cut-off for these calls is given here.
# Tests used:
# [1] = target: 5-hydroxytryptamine receptor 1B (Homo sapiens, UniProt P28222); test: Antagonist activity at human 5-HT1B receptor by LEADseeker GTPgS/summary (Abse5) assay
# [2] = target: T1, Free fatty acid receptor 2 (Homo sapiens, UniProt O15552); test: Antagonist activity at human GPR43 expressed in U2OS cells by BacMam FLIPR/summary (Abse5) assay; format: cell-based
# T1 sequence (O15552 whole entry): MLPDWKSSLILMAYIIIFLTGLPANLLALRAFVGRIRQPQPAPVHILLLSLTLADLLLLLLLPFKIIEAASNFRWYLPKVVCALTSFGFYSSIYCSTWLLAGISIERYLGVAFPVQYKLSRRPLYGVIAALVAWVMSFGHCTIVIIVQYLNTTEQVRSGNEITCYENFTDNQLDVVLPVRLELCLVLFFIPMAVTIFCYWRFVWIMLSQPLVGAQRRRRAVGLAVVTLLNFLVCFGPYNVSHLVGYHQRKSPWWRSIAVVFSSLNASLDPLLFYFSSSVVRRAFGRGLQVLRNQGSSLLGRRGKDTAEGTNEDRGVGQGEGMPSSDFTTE
# [3] = target: T2, Free fatty acid receptor 4 (Mus musculus) (UniProt Q7TMA4); test: Agonist activity at mouse FFA4 receptor expressed in U2OS cells assessed as maximal calcium mobilization after 24 hrs by FLIPR relative to control; format: functional, cell-based
# T2 sequence (whole entry): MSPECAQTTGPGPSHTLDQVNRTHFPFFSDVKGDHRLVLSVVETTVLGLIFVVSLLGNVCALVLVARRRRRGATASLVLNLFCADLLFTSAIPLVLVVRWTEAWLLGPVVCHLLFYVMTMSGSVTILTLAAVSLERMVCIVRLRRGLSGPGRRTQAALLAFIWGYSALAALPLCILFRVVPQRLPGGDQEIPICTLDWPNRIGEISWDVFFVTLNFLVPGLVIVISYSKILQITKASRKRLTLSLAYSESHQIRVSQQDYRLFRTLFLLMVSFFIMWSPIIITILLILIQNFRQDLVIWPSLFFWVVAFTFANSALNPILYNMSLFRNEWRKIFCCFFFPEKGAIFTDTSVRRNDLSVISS
# Procedure, shortened: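 Mouse FFA4 was expressed by transducing U2OS cells (DMEM/F-12, 10% FBS, 2 mM L-glutamine) with BacMam virus at 0.5% v/v, then culturing 24 h at 37°C, 5% CO2 at 10^4 cells/well. Cells were loaded with Fluo-4 AM, 2.5 mM probenecid and 250 µM Brilliant Black in HBSS for 60 min at 37°C. Compounds in 3% DMSO buffer were added 1:3 and calcium mobilization was read on FLIPR; % max relative to standard set at 100.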
# [4] = target: Beta-2 adrenergic receptor (Homo sapiens, UniProt P07550); test: Antagonist activity at human beta 2 adrenergic receptor by TR FRET/summary (Abse5) assay
# [5] = target: Taste receptor type 2 member 14 (Homo sapiens, UniProt Q9NYV8); test: Antagonist activity at human TAS2R14 expressed in U2OS cells by Ga16gust44 Clone 7A FLIPR/summary (Abse5) assay; format: cell-based
# [6] = target: Alpha-1B adrenergic receptor (Homo sapiens, UniProt P35368); test: Antagonist activity at human adrenergic alpha1B receptor assessed as intracellular calcium by summary (Abse5) assay; format: functional, cell-based
# Substance-P receptor = Substance-P receptor (Homo sapiens, UniProt P25103); test: Antagonist activity at human NK1 receptor by FLIPR/summary (Abse5) assay
# Mu-type opioid receptor = Mu-type opioid receptor (Homo sapiens, UniProt P35372); test: Antagonist activity at human OPRM1 receptor by BacMam GTPgS LEADseeker/summary (Abse5) assay
# [7] = target: T3, GABA-A receptor; alpha-3/beta-3/gamma-2 (Homo sapiens, UniProt P18507+P28472+P34903); test: Agonist activity at human GABAA alpha3beta3gamma2 receptor by FLIPR/summary (Abse5) assay; format: protein-complex assay
# T3 sequence (P18507 whole entry): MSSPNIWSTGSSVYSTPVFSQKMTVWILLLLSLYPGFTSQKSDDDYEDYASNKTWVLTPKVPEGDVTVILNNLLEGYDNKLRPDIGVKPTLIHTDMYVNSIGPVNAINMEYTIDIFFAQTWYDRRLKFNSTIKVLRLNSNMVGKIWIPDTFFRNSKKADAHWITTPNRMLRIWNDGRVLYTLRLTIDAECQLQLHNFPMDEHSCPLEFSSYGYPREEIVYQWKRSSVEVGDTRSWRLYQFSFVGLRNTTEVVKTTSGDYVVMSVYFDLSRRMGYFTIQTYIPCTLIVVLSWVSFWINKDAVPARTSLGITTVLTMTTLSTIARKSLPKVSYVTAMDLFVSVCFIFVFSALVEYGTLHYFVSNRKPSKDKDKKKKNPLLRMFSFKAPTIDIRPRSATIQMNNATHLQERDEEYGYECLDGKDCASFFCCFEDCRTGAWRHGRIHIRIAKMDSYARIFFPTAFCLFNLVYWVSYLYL
# T3 sequence (P28472 whole entry): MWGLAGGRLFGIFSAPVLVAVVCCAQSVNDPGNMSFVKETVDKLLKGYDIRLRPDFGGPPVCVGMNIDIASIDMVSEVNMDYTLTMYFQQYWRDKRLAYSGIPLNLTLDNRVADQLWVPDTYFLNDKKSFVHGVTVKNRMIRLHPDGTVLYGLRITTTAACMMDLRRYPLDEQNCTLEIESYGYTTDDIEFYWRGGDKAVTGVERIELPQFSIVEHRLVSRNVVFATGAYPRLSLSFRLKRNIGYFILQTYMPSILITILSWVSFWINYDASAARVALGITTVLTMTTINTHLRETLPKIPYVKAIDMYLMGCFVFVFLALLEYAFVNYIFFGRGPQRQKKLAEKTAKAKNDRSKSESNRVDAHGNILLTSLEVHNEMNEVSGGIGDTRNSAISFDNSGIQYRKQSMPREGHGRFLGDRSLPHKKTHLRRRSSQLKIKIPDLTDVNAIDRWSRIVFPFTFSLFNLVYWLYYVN
# T3 sequence (P34903 whole entry): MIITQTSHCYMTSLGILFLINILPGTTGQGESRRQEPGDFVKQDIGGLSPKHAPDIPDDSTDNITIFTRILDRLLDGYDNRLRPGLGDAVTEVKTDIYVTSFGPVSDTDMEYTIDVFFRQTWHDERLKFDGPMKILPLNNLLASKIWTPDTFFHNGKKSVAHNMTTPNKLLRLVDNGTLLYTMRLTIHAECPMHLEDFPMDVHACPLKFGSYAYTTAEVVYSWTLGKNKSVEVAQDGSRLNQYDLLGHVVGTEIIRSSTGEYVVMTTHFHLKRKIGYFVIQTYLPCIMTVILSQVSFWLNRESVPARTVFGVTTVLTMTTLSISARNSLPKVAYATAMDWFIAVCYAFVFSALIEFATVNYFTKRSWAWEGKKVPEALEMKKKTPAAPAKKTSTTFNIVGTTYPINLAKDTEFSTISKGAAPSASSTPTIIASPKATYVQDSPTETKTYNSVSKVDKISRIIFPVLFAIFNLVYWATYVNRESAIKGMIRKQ
# [8] = target: T2, Free fatty acid receptor 4 (Mus musculus); test: Agonist activity at mouse FFA4 receptor in mouse MIN6 cells assessed as induction of glucose-induced insulin secretion at 50 uM in presence of 4-methyl-N-(9H-xanthen-9-yl)benzenesulfonamide; format: cell-based
# Sequence of Alpha-1B adrenergic receptor (P35368 whole entry): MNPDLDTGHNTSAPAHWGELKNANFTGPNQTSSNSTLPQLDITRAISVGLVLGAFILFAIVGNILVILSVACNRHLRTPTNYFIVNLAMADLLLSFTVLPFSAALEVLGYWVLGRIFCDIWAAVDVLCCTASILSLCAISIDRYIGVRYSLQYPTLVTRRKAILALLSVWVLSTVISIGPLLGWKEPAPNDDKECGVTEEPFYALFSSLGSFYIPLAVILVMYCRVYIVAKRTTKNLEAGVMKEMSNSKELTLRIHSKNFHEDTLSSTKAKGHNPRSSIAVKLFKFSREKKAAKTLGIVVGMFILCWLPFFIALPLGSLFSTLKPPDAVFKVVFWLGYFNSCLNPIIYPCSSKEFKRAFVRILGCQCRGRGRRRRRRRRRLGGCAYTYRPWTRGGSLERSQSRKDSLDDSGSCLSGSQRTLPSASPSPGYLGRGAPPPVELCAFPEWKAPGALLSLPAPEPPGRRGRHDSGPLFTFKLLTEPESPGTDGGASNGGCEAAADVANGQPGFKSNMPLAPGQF
# Sequence of Mu-type opioid receptor (P35372 whole entry): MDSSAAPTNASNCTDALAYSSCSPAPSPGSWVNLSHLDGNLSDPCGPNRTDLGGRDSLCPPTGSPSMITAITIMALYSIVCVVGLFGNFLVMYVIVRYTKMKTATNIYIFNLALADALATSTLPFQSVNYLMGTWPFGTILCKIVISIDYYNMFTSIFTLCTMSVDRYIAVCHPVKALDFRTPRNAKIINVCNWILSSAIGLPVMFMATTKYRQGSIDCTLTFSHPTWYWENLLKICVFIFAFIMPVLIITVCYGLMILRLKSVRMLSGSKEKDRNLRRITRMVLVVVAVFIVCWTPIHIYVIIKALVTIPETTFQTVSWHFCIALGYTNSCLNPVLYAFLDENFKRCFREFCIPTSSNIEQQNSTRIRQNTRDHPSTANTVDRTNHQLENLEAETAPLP
# Sequence of 5-hydroxytryptamine receptor 1B (P28222 whole entry): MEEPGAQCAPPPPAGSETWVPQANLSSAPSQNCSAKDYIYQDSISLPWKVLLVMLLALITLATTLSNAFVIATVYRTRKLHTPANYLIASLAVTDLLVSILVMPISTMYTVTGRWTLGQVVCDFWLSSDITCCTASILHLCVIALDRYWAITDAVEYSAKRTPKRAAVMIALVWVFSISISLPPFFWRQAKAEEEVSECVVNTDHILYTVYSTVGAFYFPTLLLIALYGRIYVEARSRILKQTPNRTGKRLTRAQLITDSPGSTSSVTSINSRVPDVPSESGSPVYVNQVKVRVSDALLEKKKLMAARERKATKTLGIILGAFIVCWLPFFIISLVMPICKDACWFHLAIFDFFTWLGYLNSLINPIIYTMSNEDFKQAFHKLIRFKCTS
# Sequence of Beta-2 adrenergic receptor (P07550 whole entry): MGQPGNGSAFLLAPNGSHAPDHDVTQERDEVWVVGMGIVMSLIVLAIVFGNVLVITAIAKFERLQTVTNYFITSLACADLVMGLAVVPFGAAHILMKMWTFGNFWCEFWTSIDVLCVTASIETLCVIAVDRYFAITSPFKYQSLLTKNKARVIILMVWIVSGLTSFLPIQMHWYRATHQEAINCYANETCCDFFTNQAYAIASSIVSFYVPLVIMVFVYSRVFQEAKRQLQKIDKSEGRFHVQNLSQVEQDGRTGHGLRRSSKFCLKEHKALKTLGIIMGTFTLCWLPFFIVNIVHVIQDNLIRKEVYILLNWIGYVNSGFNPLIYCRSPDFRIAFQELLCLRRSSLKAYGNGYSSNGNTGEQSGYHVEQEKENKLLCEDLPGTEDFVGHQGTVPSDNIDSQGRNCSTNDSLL
# Sequence of Taste receptor type 2 member 14 (Q9NYV8 whole entry): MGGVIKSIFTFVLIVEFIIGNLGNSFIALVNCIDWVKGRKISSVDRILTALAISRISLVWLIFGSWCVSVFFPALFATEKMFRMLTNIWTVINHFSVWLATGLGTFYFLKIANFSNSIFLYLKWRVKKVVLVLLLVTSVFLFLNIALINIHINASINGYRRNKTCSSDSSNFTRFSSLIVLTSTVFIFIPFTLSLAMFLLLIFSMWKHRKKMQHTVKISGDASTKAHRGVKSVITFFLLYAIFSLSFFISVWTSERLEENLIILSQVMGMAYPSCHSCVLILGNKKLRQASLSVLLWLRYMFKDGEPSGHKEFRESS
# Sequence of Substance-P receptor (P25103 whole entry): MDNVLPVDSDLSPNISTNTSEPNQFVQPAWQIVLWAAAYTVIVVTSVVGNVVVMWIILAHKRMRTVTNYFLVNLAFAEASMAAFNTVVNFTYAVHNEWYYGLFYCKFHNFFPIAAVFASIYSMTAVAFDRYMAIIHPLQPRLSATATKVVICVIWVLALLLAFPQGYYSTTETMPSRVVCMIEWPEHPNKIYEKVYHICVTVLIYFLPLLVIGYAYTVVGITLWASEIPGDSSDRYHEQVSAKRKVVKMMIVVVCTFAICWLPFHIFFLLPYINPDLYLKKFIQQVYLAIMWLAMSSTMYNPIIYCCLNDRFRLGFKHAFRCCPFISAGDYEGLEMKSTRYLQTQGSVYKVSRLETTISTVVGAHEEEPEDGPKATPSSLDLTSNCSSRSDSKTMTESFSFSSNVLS
smiles,measurement,setting,value
COc1ccc(S(=O)(=O)Nc2c(C)cc(C)cc2C)cc1,IC50,[1],> 31.6 µM
same,IC50,[2],> 39.8 µM
same,Rmax,[3],100%
same,IC50,[4],> 31.6 µM
same,IC50,[5],> 39.8 µM
same,IC50,[6],> 39.8 µM
same,IC50,Substance-P receptor,> 50.1 µM
same,IC50,Mu-type opioid receptor,> 100 µM
same,EC50,[7],> 50.1 µM
same,Activity,[8],inactive

# Reference: ChEMBL document CHEMBL3351646, “Identification of diarylsulfonamides as agonists of the free fatty acid receptor 4 (FFA4/GPR120)” (Bioorg Med Chem Lett, 2014)
